Many of the other results were omitted from the sample, so hits are more common in it than they were.
T cruzi HTS – inhibitors of intracellular Trypanosoma cruzi; intracellular Trypanosoma cruzi in host cells, plate reader; actives 4.9% (n = 22,000); activity score (inhibition), % at 5.01 µM; in the data active = activity score above about 55%; inconclusive = no clear call, values can overlap the other calls;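 note: parasites and compound incubated about four days before reading; 0% = median of neutral control wells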
INS-1E ATP HTS – INS-1E beta cell protection from cytokine death; AID 488910; protection from cytokine-induced ATP loss, % at 10 µM; INS-1E cytokine-induced death, ATP luminescence, 48 h; normalised: neutral wells 0, positive control 100; actives 0.1% (n = 20,000);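 active = mean replicate protection from cytokine-induced ATP loss at least 50% and at least 75% of replicates each reaching 50%; inconclusive = meets only one of the two criteria, mean or replicate share; inactive = fails both the mean and replicate share criteria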
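Test system: INS-1E rat cells | Quantity: 8000 cells per well | Medium: Phenol-red-free RPMI with 5% fetal bovine serum | Reagent: Cytokine cocktail of IFN-γ, TNF-α and IL-1β | Doses: One compound concentration, pin transfer | Timing: 48 h co-treatment, 10 min post-lysis read | Technique: Luminescent ATP assay (CellTiter-Glo)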
A1 apoptosis 2 – compounds inhibiting A1, read as caspase activation; AID 2465; 24,000 tested, under 10 active; MEF A1-2A-BIM cells, caspase-Glo luminescence, 3 h; percent of clofoctol response, DMSO zero; caspase activation, % (no concentration beside the values); in the data active = caspase activation above about 5.9%; inconclusive = no clear call, values can overlap the other calls; inactive = below about 2.2%
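Evaluation: Caspase-3/7 activity from luminescence increase | Assay system: A1-2A-BIM mouse embryonic fibroblasts | Quantity: 2500 MEF cells/well | Medium: RPMI-1640 plus 10% FBS | Detection: Caspase-Glo 3/7 luminescence, 1 h at room temperature | Dosing: 50 nL compound per well, pinned | Timing: Cells settled overnight, compound exposure 3 h at 37 °C, 5% CO2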
The depositor's hits bear a star; ? = inconclusive; / = not tested or not shown.

SMILES | T cruzi HTS | INS-1E ATP HTS | A1 apoptosis 2
C[C@H](CO)N1C[C@H](C)[C@H](CN(C)C(=O)NC2CCCCC2)Oc2ncc(C#Cc3ccccc3)cc2C1=O | 52 | / | ?
CO[C@H]1O[C@H](CO)[C@@H](OC(=O)CCc2ccccc2)[C@H](OC(=O)c2cc3ccccc3[nH]2)[C@H]1OC(=O)c1cc2ccccc2[nH]1 | / | / | 0
COC(=O)CCCCCCC(=O)N/N=C/c1cc(O)ccc1O | -16 | 31 | -1
O=C(O)CCCCCC(=O)N/N=C/c1cccnc1Br | -10 | 3 | 1
C[C@@H]1CN([C@@H](C)CO)C(=O)c2cccc(NC(=O)Nc3ccc(C(F)(F)F)cc3)c2O[C@H]1CN(C)Cc1ccc2c(c1)OCO2 | 90* | -60 | /
Cc1ccc(S(=O)(=O)Nc2ccc3c(c2)C(=O)N([C@H](C)CO)C[C@@H](C)[C@@H](CN(C)Cc2ccc(C(F)(F)F)cc2)O3)cc1 | 60* | -27 | /
COc1ccc(Br)cc1/C=N/NC(=O)c1ccccn1 | -20 | 10 | 0
C[C@@H]1CN([C@H](C)CO)C(=O)c2cccc(NC(=O)c3ccncc3)c2O[C@H]1CN(C)Cc1ccc(Oc2ccccc2)cc1 | 85* | -26 | 0
C[C@H]1CN([C@@H](C)CO)C(=O)Cc2cc(NC(=O)Nc3ccc(C(F)(F)F)cc3)ccc2O[C@@H]1CN(C)S(=O)(=O)c1ccc(F)cc1 | 35 | 0 | 1
C[C@@H]1CCCCO[C@@H](CN(C)C(=O)Nc2ccc(C(F)(F)F)cc2)[C@@H](C)CN([C@H](C)CO)C(=O)c2cc(NC(=O)Nc3ccc(F)cc3)ccc2O1 | 71* | -14 | -1
COc1ccc(S(=O)(=O)N(C)C[C@H]2Oc3ccc(NS(=O)(=O)c4ccc(Cl)cc4)cc3CC(=O)N([C@@H](C)CO)C[C@H]2C)cc1 | 62* | -6 | 1
C[C@@H]1CN([C@H](C)CO)C(=O)Cc2cc(N(C)C)ccc2O[C@H]1CN(C)Cc1ccc2c(c1)OCO2 | 69* | -8 | 2
C=CCNC(=O)[C@H]1[C@@H]2C(=O)O[C@@H](c3ccccc3)[C@@H](c3ccccc3)N2[C@@H](c2ccc(OCCO)cc2)[C@]12C(=O)N(C(=O)OCCOC)c1ccc(C#CC3=CCCCC3)cc12 | / | / | -1
C[C@@H]1CN([C@@H](C)CO)C(=O)Cc2cc(NC(=O)Nc3ccccc3)ccc2O[C@@H]1CN(C)Cc1ccc(C(=O)Nc2ccccc2N)cc1 | ? | -14 | /
C[C@@H]1CCCCO[C@H](CN(C)C(=O)CCC(F)(F)F)[C@H](C)CN([C@@H](C)CO)C(=O)c2cc(NC(=O)c3ccncc3)ccc2O1 | / | / | 1
COc1ccc(Br)c(/C=N/NC(=O)c2ccc(C(=O)NO)cc2)c1 | 3 | 28 | 0
Cc1noc(C)c1S(=O)(=O)Nc1ccc2c(c1)C(=O)N([C@@H](C)CO)C[C@H](C)[C@@H](CN(C)Cc1ccc(Cl)c(Cl)c1)O2 | 66* | -15 | 1
CC1(C)COC(CCC/C=N/NC(=O)c2ccc(C(=O)NO)cc2)OC1 | 4 | 33 | 0
O=C(N/N=C/c1cc(O)ccc1Br)c1ccccn1 | -6 | 6 | -12
C[C@@H]1CN([C@H](C)CO)C(=O)c2cc(NC(=O)Cc3cn(C)c4ccccc34)ccc2O[C@@H]1CN(C)C(=O)Nc1ccc(C(F)(F)F)cc1 | 81* | -18 | /
COc1ccc(S(=O)(=O)Nc2ccc3c(c2)CC(=O)N([C@H](C)CO)C[C@H](C)[C@H](CN(C)S(=O)(=O)c2ccc(C)cc2)O3)cc1 | 21 | -2 | -1
COc1cc2c(cc1O)C(c1cccs1)N(Cc1cccc(OC(F)(F)F)c1)CC2 (stereo not given) | / | / | 0
C[C@H](CO)N1C[C@H](C)[C@H](CN(C)C(=O)Nc2ccccc2)Oc2ncc(C#Cc3ccc(C(F)(F)F)cc3)cc2C1=O | 83* | / | 0
Cc1ccc(S(=O)(=O)N(C)C[C@@H]2OCCCC[C@@H](C)Oc3ccc(NC(=O)Nc4ccc(C(F)(F)F)cc4)cc3C(=O)N([C@H](C)CO)C[C@@H]2C)cc1 | 70* | -23 | /
C[C@@H]1CN([C@@H](C)CO)C(=O)Cc2cc(N(C)C)ccc2O[C@@H]1CN(C)Cc1ccc(Cl)c(Cl)c1 | 43 | -17 | -1
O=C(N/N=C/c1ccc(N2CCCC2)cc1)c1ccccc1O | -17 | -13 | /
O=C(CCCCCC(=O)Nc1ccccc1O)N/N=C/C1=CCCCC1 | / | / | 0
CN(C)CCCOc1ccc(/C=N/NC(=O)c2ccccn2)cc1 | 21 | 5 | -5
